E-sel inducer – induces E-selectin expression in human endothelial cells. HUVEC E-selectin immunofluorescence imaging; normalized: neutral wells 0, TNF-alpha wells 100. actives 0.37% (n = 260,000). P16581. activation, % at 7.58 µM;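 active means mean E-selectin-positive cell signal at least 10% of the positive control, reached in at least 60% of replicates, without over 20% cell loss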
Target sequence (P16581 whole entry, looked up): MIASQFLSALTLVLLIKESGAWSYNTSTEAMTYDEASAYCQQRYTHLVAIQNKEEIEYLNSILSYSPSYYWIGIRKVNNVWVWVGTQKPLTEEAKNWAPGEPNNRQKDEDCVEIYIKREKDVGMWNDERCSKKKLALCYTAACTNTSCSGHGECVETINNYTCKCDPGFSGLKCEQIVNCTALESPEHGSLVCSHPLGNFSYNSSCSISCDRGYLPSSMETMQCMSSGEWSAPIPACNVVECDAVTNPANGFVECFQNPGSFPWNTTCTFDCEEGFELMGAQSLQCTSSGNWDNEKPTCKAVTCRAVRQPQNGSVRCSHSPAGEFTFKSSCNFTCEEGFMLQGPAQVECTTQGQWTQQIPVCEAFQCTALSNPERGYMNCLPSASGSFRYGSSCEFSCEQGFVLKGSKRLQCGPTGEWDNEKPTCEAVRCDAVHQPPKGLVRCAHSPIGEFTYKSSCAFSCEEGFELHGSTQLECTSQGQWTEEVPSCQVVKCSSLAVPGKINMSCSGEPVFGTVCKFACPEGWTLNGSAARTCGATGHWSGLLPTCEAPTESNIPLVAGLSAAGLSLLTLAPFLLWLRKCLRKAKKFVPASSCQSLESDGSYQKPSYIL
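material = human umbilical vein endothelial cells (HUVEC), E-selectin induction | quantity = 3,000 cells/well | medium = EGM-2 growth medium on 0.1% gelatin-coated wells | technique = immunofluorescence imaging | read-out basis = % PE-positive cells | control set = TNF-alpha positive control, DMSO neutral control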
XiGFP reactiv – activators of X-chromosome reactivation in mouse fibroblasts | XiGFP mouse fibroblasts, % GFP-positive cells imaging, 3 d; cells co-treated with 5-aza-dC sensitizer; scaled so ellipticine positive control = 100% | activation, % at 7.58 µM | actives 0.055% (n = 360,000) | AID 743238;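 active means mean normalized replicate activation at least 10% and every replicate at or above 10%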
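material = 68-5-11 XiGFP fibroblast line | medium = DMEM plus 5-aza-dC sensitizer | schedule = 3 days compound exposure | benchmarks = positive control ellipticine, 6 µM final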
F508del corr – correctors of CFTR F508del function in bronchial epithelial cells. CFBE cells, YFP halide quenching; stimulated with forskolin plus potentiator P3; % fluorescence drop versus neutral controls. actives 0.36% (n = 350,000). activity (quench increase), % at 7.58 µM;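 active means mean added fluorescence quench of at least 8% versus neutral control, with both replicates also reaching 8%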;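 further: cells transiently co-express mutant CFTR-F508del with the halide-sensitive YFP; corrector assay measuring rescue of mutant channel to the surface after 24 h compound exposure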
Numbers stand for hits. Rows were chosen to be rich in hits. Some 0.61% of all compounds tested hit in one or more screens of this group.

For CC(C)C[C@@H]1COc2cccc(N3CCN(C)CC3)c2S(=O)(=O)N1 the results were E-sel inducer inactive, XiGFP reactiv inactive and F508del corr 12.
`CCC1(CC)C(=O)C=CNC1=O` gave E-sel inducer inactive, XiGFP reactiv inactive and F508del corr 29.
For CCC(C)C(=O)N[C@@H](c1ccccc1)[C@@H](O)C(=O)O[C@H]1C[C@@]2(O)[C@@H](OC(=O)c3ccccc3)C3[C@](C)(C(=O)[C@H](OC(C)=O)C(=C1C)C2(C)C)[C@@H](O)C[C@H]1OC[C@@]31OC(C)=O (stereo partly specified) the results were F508del corr 11.
Screening C/C=C(\C)C(=O)N[C@@H](c1ccccc1)[C@@H](O)C(=O)O[C@H]1C[C@@]2(O)[C@@H](OC(=O)c3ccccc3)C3[C@](C)(C(=O)[C@H](OC(C)=O)C(=C1C)C2(C)C)[C@H](O)C[C@H]1OC[C@@]31OC(C)=O (stereo partly specified) returned F508del corr inactive.
For CCCNC(=O)[C@H]1[C@H](CO)[C@H]2Cn3c(cccc3=O)[C@H]2N1CC the results were E-sel inducer inactive, XiGFP reactiv inactive and F508del corr inactive.
For CC/C=C/CC(=O)N[C@@H](c1ccccc1)[C@@H](O)C(=O)O[C@H]1C[C@@]2(O)[C@@H](OC(=O)c3ccccc3)C3[C@](C)(C(=O)[C@H](OC(C)=O)C(=C1C)C2(C)C)[C@@H](O)C[C@H]1OC[C@@]31OC(C)=O (stereo partly specified) the results were F508del corr 17.
`COc1ccc(-c2ccc(OC)c(OC)c2OC)cc1` gave XiGFP reactiv inactive and F508del corr 12.
O=C(NC[C@H]1CC[C@@H]2NC[C@@H]2O1)C1CCCC1 was read as F508del corr inactive.
Screening COC(=O)[C@@H]1[C@@H](CO)[C@@H]2Cn3c(ccc(C4=CCCC4)c3=O)[C@H]1N2CC1CCCC1 returned E-sel inducer inactive, XiGFP reactiv inactive and F508del corr inactive.
CCOP(=O)(C#Cc1ccccc1)C(O)c1ccc(Br)cc1 (stereo unspecified) was read as E-sel inducer inactive, XiGFP reactiv inactive and F508del corr 10.
CC(=O)N1[C@@H]2Cn3c(ccc(-c4cccc(C(=O)N(C)C)c4)c3=O)[C@H]1[C@@H](C(=O)O)[C@@H]2CO was read as XiGFP reactiv inactive.
Screening CCC1(CC(C)C)C(=O)NC(=S)NC1=O returned E-sel inducer inactive, XiGFP reactiv inactive and F508del corr inactive.
Screening CC(=O)O[C@@]12CO[C@@H]1C[C@@H](O)[C@@]1(C)C(=O)[C@H](O)C3=C(C)[C@@H](OC(=O)[C@H](O)[C@@H](NC(=O)c4ccccc4)c4ccccc4)C[C@@](O)([C@@H](OC(=O)c4ccccc4)C12)C3(C)C (stereo partly specified) returned F508del corr inactive.
COP(=O)(C#Cc1ccccc1)C(O)c1ccc(Br)cc1 (stereo unspecified) was read as XiGFP reactiv inactive and F508del corr inactive.
For CC(C)C[C@H]1COc2cccc(N3CCN(C)CC3)c2S(=O)(=O)N1 the results were E-sel inducer inactive, XiGFP reactiv inactive and F508del corr inactive.
Screening COC(=O)[C@H]1[C@H](CO)[C@H]2Cn3c(ccc(C4=CCCCC4)c3=O)[C@@H]1N2Cc1ccccc1OC returned E-sel inducer inactive, XiGFP reactiv inactive and F508del corr inactive.
Screening COc1ccc(CN2C(=O)NC(=O)/C(=C/c3ccc(OC)c(OC)c3OC)C2=O)cc1 returned E-sel inducer inactive, XiGFP reactiv inactive and F508del corr inactive.
CN1[C@@H]2CN(CC(F)(F)F)C[C@H]1C2c1ccc(Br)cc1 (stereo partly specified) was read as XiGFP reactiv inactive.
For CN(C)CC1CCCCC1OC(=O)Cc1ccc(Cl)c([N+](=O)[O-])c1 (stereo unspecified) the results were E-sel inducer 50, XiGFP reactiv inactive and F508del corr inactive.
